Experimental data reported in ChEMBL document CHEMBL2177069, “Novel peptidomimetic compounds containing redox active chalcogens and quinones as potential anticancer agents” (Eur J Med Chem, 2012).
Active and inactive are the calls of the source. No cut-off for these calls is given here.

Tests used:
SK-OV-3 = assay: Cytotoxicity against human SKOV3 cells; type: functional
KM12 = assay: Cytotoxicity against human KM12 cells; type: functional
NCI-H522 = assay: Cytotoxicity against human NCI-H522 cells; type: functional
MOLT-4 = assay: Cytotoxicity against human MOLT4 cells; type: functional
A498 = assay: Cytotoxicity against human A498 cells; type: functional
Saccharomyces cerevisiae [1] = assay: Growth inhibition of wild type Saccharomyces cerevisiae BY4741 at 20 ug/disc after 24 to 48 hrs by agar diffusion assay; type: functional; conditions: read-out: DIZ
Outline: (§1)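 S. cerevisiae deletion mutants or wild type grown on YPD, seeded into liquid agar medium at an optical density of 0.1. 6 mm paper discs soaked with methanolic compound solution were placed on the plates and incubated at 30 °C. Growth was checked after 1 and 2 days, and the inhibition zone diameter was recorded in mm.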

EKVX = assay: Cytotoxicity against human EKVX cells; type: functional
Saccharomyces cerevisiae [2] = assay: Growth inhibition of WSC4-deficient Saccharomyces cerevisiae YHL028W mutant at 20 ug/disc 24 to 48 hrs by agar diffusion assay; type: functional; conditions: read-out: DIZ; outline: as §1
OVCAR-4 = assay: Cytotoxicity against human OVCAR4 cells; type: functional
MCF7 = assay: Cytotoxicity against human MCF7 cells; type: functional
PtK2 [3] = assay: Induction of oxidative stress in potoroo PtK2 cells assessed as reduction in actin stress fibres after 24 hrs by immunofluorescence microscopic analysis; type: functional, cell-based; conditions: Potorous tridactylus
Outline: (§2)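 PtK2 cells were grown on coverslips and treated once semi-confluent, for 24 h. Cells were fixed with 3.7% paraformaldehyde followed by 0.1% Triton X-100, or with cold methanol/acetone 50:50. Primary and secondary antibodies were applied for 45 min each: anti-GRP94 for ER, anti-α-tubulin. Actin was stained with phalloidin and nuclei with DAPI. Imaging was by fluorescence microscopy with a CCD camera.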

OVCAR-8 = assay: Cytotoxicity against human OVCAR8 cells; type: functional
SNB-19 = assay: Cytotoxicity against human SNB19 cells; type: functional
PtK2 [4] = assay: Induction of oxidative stress in potoroo PtK2 cells assessed as reduction in cell adhesion after 24 hrs by immunofluorescence microscopic analysis; type: functional, cell-based; conditions: Potorous tridactylus; outline: as §2
IGROV-1 = assay: Cytotoxicity against human IGROV1 cells; type: functional
CAKI-1 = assay: Cytotoxicity against human Caki1 cells; type: functional
Saccharomyces cerevisiae [5] = assay: Growth inhibition of COX17-deficient Saccharomyces cerevisiae YLL009C mutant at 20 ug/disc after 24 to 48 hrs by agar diffusion assay; type: functional; conditions: read-out: DIZ; outline: as §1
UACC-257 = assay: Cytotoxicity against human UACC257 cells; type: functional
SF-268 = assay: Cytotoxicity against human SF268 cells; type: functional
[6] = Cytotoxicity against human 786-O cells; type: functional
SR = assay: Cytotoxicity against human SR cells; type: functional
ACHN = assay: Cytotoxicity against human ACHN cells; type: functional
Malme-3M = assay: Cytotoxicity against human MALME-3M cells; type: functional
Saccharomyces cerevisiae [7] = assay: Growth inhibition of GSH2-deficient Saccharomyces cerevisiae YOL049W mutant at 20 ug/disc after 24 to 48 hrs by agar diffusion assay; type: functional; conditions: read-out: DIZ; outline: as §1
DU-145 = assay: Cytotoxicity against human DU145 cells; type: functional
Saccharomyces cerevisiae [8] = assay: Growth inhibition of POS5-deficient Saccharomyces cerevisiae YPL188W mutant at 20 ug/disc after 24 to 48 hrs by agar diffusion assay; type: functional; conditions: read-out: DIZ; outline: as §1
PtK2 [9] = assay: Induction of oxidative stress in potoroo PtK2 cells assessed as change in cell morphology after 24 hrs by immunofluorescence microscopic analysis; type: functional, cell-based; conditions: Potorous tridactylus; outline: as §2
PtK2 [10] = assay: Induction of oxidative stress in potoroo PtK2 cells assessed as hole in the endoplasmic reticulum after 24 hrs by immunofluorescence microscopic analysis; type: functional, cell-based; conditions: Potorous tridactylus; outline: as §2
[11] = Cytotoxicity against human PHF cells after 24 hrs by MTT assay; type: cell-based
Outline: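 MTT assay. Cells were seeded at 50,000 cells/mL in medium with 10% fetal calf serum and grown for two days at 37 °C, 10% CO2. Serial dilutions of compound were then added for 24 h. MTT was added (final 0.5 mg/mL) for 2 h, and the formazan was pelleted, washed, dissolved in isopropanol with 0.4% HCl and read at 590 nm. IC50 is the concentration giving 50% of untreated-control absorbance, taken from dose-response curves; mean of two parallel experiments.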

PtK2 [12] = assay: Induction of oxidative stress in potoroo PtK2 cells assessed as change in microtubular network after 24 hrs by immunofluorescence microscopic analysis; type: functional, cell-based; conditions: Potorous tridactylus; outline: as §2
SK-MEL-2 = assay: Cytotoxicity against human SK-MEL-2 cells; type: functional
Saccharomyces cerevisiae [13] = assay: Growth inhibition of SOD1-deficient Saccharomyces cerevisiae YJR104C mutant at 20 ug/disc after 24 to 48 hrs by agar diffusion assay; type: functional; conditions: read-out: DIZ; outline: as §1
Saccharomyces cerevisiae [14] = assay: Growth inhibition of UFD2-deficient Saccharomyces cerevisiae YDL190C mutant at 20 ug/disc after 24 to 48 hrs by agar diffusion assay; type: functional; conditions: read-out: DIZ; outline: as §1
CCRF-CEM = assay: Cytotoxicity against human CCRF-CEM cells; type: functional
Saccharomyces cerevisiae [15] = assay: Growth inhibition of RCK1-deficient Saccharomyces cerevisiae YGL158W mutant at 20 ug/disc after 24 to 48 hrs by agar diffusion assay; type: functional; conditions: read-out: DIZ; outline: as §1
MDA-MB-231 = assay: Cytotoxicity against human MDA-MB-231 cells; type: functional
Saccharomyces cerevisiae [16] = assay: Growth inhibition of SOD2-deficient Saccharomyces cerevisiae YHR008C mutant at 20 ug/disc 24 to 48 hrs by agar diffusion assay; type: functional; conditions: read-out: DIZ; outline: as §1
NCI-H226 = assay: Cytotoxicity against human NCI-H226 cells; type: functional
NCI/ADR-RES = assay: Cytotoxicity against human NCI/ADR-RES cells; type: functional

CC1=C([Se]CC(OC(=O)[C@@H](CO)NC(=O)OC(C)(C)C)C(=O)NC(C)(C)C)C(=O)c2ccccc2C1=O (stereo partly drawn)
GI50 (SK-OV-3): 1.26 µM | LC50 (SK-OV-3): 5.13 µM | TGI (SK-OV-3; read-out: pTGI (converted)): 2.57 µM | GI50 (KM12): 1.51 µM | LC50 (KM12): 5.5 µM | TGI (KM12; read-out: pTGI (converted)): 2.88 µM | GI50 (NCI-H522): 1.58 µM | LC50 (NCI-H522): 6.17 µM | TGI (NCI-H522; read-out: pTGI (converted)): 3.16 µM | GI50 (MOLT-4): 0.447 µM | LC50 (MOLT-4): > 100 µM | GI50 (A498): 3.63 µM | LC50 (50% lethal concentration) (A498): 39.8 µM | TGI (A498; read-out: pTGI (converted)): 15.1 µM | zone of inhibition at 20 µg/disc (Saccharomyces cerevisiae [1]): 0 mm | GI50 (EKVX): 1.78 µM | LC50 (EKVX): 7.76 µM | TGI (EKVX; read-out: pTGI (converted)): 3.72 µM | zone of inhibition at 20 µg/disc (Saccharomyces cerevisiae [2]): 19 mm | GI50 (OVCAR-4): 1.23 µM | LC50 (OVCAR-4): 5.01 µM | TGI (OVCAR-4; read-out: pTGI (converted)): 2.51 µM | GI50 (MCF7): 1.74 µM | LC50 (MCF7): 8.91 µM | TGI (MCF7; read-out: pTGI (converted)): 3.98 µM | Activity (PtK2 [3]): Active | GI50 (OVCAR-8): 1.86 µM | TGI (OVCAR-8; read-out: pTGI (converted)): 3.55 µM | GI50 (SNB-19): 0.661 µM | LC50 (SNB-19): 4.9 µM | TGI (SNB-19; read-out: pTGI (converted)): 2 µM | Activity (PtK2 [4]): Active | GI50 (IGROV-1): 1.66 µM | LC50 (concentration killing 50% of cells) (IGROV-1): 6.46 µM | TGI (IGROV-1; read-out: pTGI (converted)): 3.24 µM | GI50 (CAKI-1): 1.74 µM | LC50 (CAKI-1): 6.61 µM | TGI (CAKI-1; read-out: pTGI (converted)): 3.39 µM | zone of inhibition at 20 µg/disc (Saccharomyces cerevisiae [5]): 13 mm | GI50 (UACC-257): 1.74 µM | LC50 (UACC-257): 6.03 µM | TGI (UACC-257; read-out: pTGI (converted)): 3.24 µM | GI50 (SF-268): 1.91 µM | LC50 (SF-268): 5.89 µM | TGI (SF-268; read-out: pTGI (converted)): 3.31 µM | GI50 ([6]; 786-0): 1.95 µM | LC50 ([6]; 786-0): 5.89 µM | TGI ([6]; 786-0, read-out: pTGI (converted)): 3.39 µM | GI50 (SR): 0.741 µM | LC50 (SR): > 100 µM | GI50 (ACHN): 1.58 µM | LC50 (ACHN): 5.75 µM | TGI (ACHN; read-out: pTGI (converted)): 3.02 µM | GI50 (Malme-3M): 2.04 µM | LC50 (Malme-3M): 6.92 µM | TGI (Malme-3M; read-out: pTGI (converted)): 3.8 µM | zone of inhibition at 20 µg/disc (Saccharomyces cerevisiae [7]): 18 mm | GI50 (DU-145): 1.91 µM | LC50 (DU-145): 6.03 µM | TGI (DU-145; read-out: pTGI (converted)): 3.39 µM | zone of inhibition at 20 µg/disc (Saccharomyces cerevisiae [8]): 11 mm | Activity (PtK2 [9]): Active | Activity (PtK2 [10]): Active | IC50 [11]: 7 µM | Activity (PtK2 [12]): inactive | GI50 (SK-MEL-2): 2.19 µM | LC50 (SK-MEL-2): 9.55 µM | TGI (SK-MEL-2; read-out: pTGI (converted)): 4.57 µM | zone of inhibition at 20 µg/disc (Saccharomyces cerevisiae [13]): 22 mm | zone of inhibition at 20 µg/disc (Saccharomyces cerevisiae [14]): 13 mm | GI50 (CCRF-CEM): 0.525 µM | LC50 (CCRF-CEM): > 100 µM | TGI (CCRF-CEM; read-out: pTGI): > 100 µM | zone of inhibition at 20 µg/disc (Saccharomyces cerevisiae [15]): 18 mm | GI50 (MDA-MB-231): 1.62 µM | LC50 (MDA-MB-231): 6.03 µM | TGI (MDA-MB-231; read-out: pTGI (converted)): 3.16 µM | zone of inhibition at 20 µg/disc (Saccharomyces cerevisiae [16]): 19 mm | GI50 (NCI-H226): 1.95 µM | CC50 (NCI-H226; read-out: pLC50 (the source's name) (converted)): 9.12 µM | TGI (NCI-H226; read-out: pTGI (converted)): 4.17 µM | GI50 (NCI/ADR-RES): 1.62 µM | TGI (NCI/ADR-RES; read-out: pTGI (converted)): 3.09 µM
